Assay results published in the RNAGym collection of RNA variant scans (doi:10.1126/science.aae0568).
This sample holds only a part of the variants without activity.

B1: tRNA (parent)
chain: GUUCCGUUGGCGUAAUGGUAACGCGUCUCCCUCCUAAGGAGAAGACUGCGGGUUCGAGUCCCGUACGGAACG

Variants of: B1
Assay: yeast fitness relative to wild type (ratio to wild type); higher = fitter; tRNA-Arg(CCU), competitive growth, 37 C, YPD
In short: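 Variants of the tRNA-Arg(CCU) gene were chemically synthesised with a 3% per-site mutation rate across 69 sites and placed at the native genomic locus in Saccharomyces cerevisiae. Six parallel replicates of the pooled strains were competed in YPD at 37°C for 24 hours, and gene amplicons from the start and end populations were read by 100-nucleotide paired-end sequencing. Darwinian fitness relative to wild type was derived from changes in genotype frequencies. Genotypes required ≥ 100 starting reads, and estimates < 0.5 were set to 0.5.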
For GUUCCGUUGGCGUAAUGGUAACGCGUCUCCCUCCUAAGGAGAAUACUGCGGGUUCGAGUCCCGUACGGAACG [G44U], the yeast fitness was 1.01.
For GUUCCGUUGGCGUAAUGGUAACGCGUCUCCCUCCUAAGGAGAAUACUGCGGGUUCGAGUCCCGUACGGACCG [G44U A70C], the yeast fitness was 0.813.
Variant GUUCCGUUGGCGUAAUGGUAACGCGUCUCCCUCCUAAGGAGAAUACUGCGGAUUGGAGUCCCGUACGGUACG [G44U G52A C55G A69U] has a yeast fitness of at most 0.5.
GUUCCGUUGGCGUAAUGGUAACGCGUCUCCCUCCUAAGGAGAAGCCUGCGGGUUCGCGUCCCGUACGGAACG [A45C A57C] showed a yeast fitness of 0.573.
GUUCCGUUGGCGUAAUGGUAACGCGUCUCCCUCCUAAGGAGAAGCCUGCGGGUUCGCCUCCCGUACGGAACG [A45C A57C G58C] gave a yeast fitness of 0.602.
With GUUCCGUUGGCGUAAUGGUAACGCGUCUCCCUCCUAAGGAGAAGCCUGCGGGUUCGUGUCCCGUACGGAACG [A45C A57U] the yeast fitness was 0.682.
For GUUCCGUUGGCGUAAUGGUAACGCGUCUCCCUCCUAAGGAGAAGCCUGCGGGUUCGUGUCCCGUCCGGAACG [A45C A57U A65C], the yeast fitness was 0.617.
Work on GUUCCGUUGGCGUAAUGGUAACGCGUCUCCCUCCUAAGGAGAAGCCUGCGGGUUCGUGUUCCGUCCGGAACG [A45C A57U C60U A65C] yielded a yeast fitness of at most 0.5.
GUUCCGUUGGCGUAAUGGUAACGCGUCUCCCUCCUAAGGAGAAGCCUGCGGGUUCGAGUCCCGUACGGUACG [A45C A69U] gave a yeast fitness of 0.959.
Work on GUUCCGUUGGCGUAAUGGUAACGCGUCUCCCUCCUAAGGAGAAGCCUGCGGGUUCGAGUCCCGUACGGACCG [A45C A70C] yielded a yeast fitness of 1.05.
In the case of GUUCCGUUGGCGUAAUGGUAACGCGUCUCCCUCCUAAGGAGAAGCAUGCGGGUUCGAGUCCAGUACGGAACG [A45C C46A C62A], the yeast fitness is reported as 0.603.
GUUCCGUUGGCGUAAUGGUAACGCGUCUCCCUCCUAAGGAGAAGCGUGAGGGUUCGAGUCCCGUACGGUACG [A45C C46G C49A A69U] gave a yeast fitness of at most 0.5.
With GUUCCGUUGGCGUAAUGGUAACGCGUCUCCCUCCUAAGGAGAAGCGUGCGCGUUCGAGUCCCGUACGGAACG [A45C C46G G51C] the yeast fitness was 0.546.
GUUCCGUUGGCGUAAUGGUAACGCGUCUCCCUCCUAAGGAGAAGCGUGCGGGUUCGAGUCCCGUACGAAACG [A45C C46G G68A] gave a yeast fitness of 0.678.
With GUUCCGUUGGCGUAAUGGUAACGCGUCUCCCUCCUAAGGAGAAGCCUGGGGGUUCGACUCCCGUACGGAACG [A45C C49G G58C] the yeast fitness was at most 0.5.
GUUCCGUUGGCGUAAUGGUAACGCGUCUCCCUCCUAAGGAGAAGCCUGUGGGUUCAAGUCCCGUACGGAACG [A45C C49U G56A] gave a yeast fitness of 0.856.
With GUUCCGUUGGCGUAAUGGUAACGCGUCUCCCUCCUAAGGAGAAGCCUGUGGGUUCGAGUCCCAUACGGAACG [A45C C49U G63A] the yeast fitness was 0.74.
Variant GUUCCGUUGGCGUAAUGGUAACGCGUCUCCCUCCUAAGGAGAAGCCUGCGGGUUGGAGUCCCGUACGGAACG [A45C C55G] has a yeast fitness of 0.528.
Variant GUUCCGUUGGCGUAAUGGUAACGCGUCUCCCUCCUAAGGAGAAGCCUGCGGGUUCGAGUACCGUACGGAACG [A45C C60A] has a yeast fitness of 0.62.
GUUCCGUUGGCGUAAUGGUAACGCGUCUCCCUCCUAAGGAGAAGCCUGCGGGUUCGAGUACCGUAUGGAACG [A45C C60A C66U] gave a yeast fitness of at most 0.5.
Work on GUUCCGUUGGCGUAAUGGUAACGCGUCUCCCUCCUAAGGAGAAGCCUGCGGGUUCGAGUUCCGUACGGAGCG [A45C C60U A70G] yielded a yeast fitness of 0.683.
Work on GUUCCGUUGGCGUAAUGGUAACGCGUCUCCCUCCUAAGGAGAAGCCUGCGGGUUCGAGUCACGUACGGAACG [A45C C61A] yielded a yeast fitness of 0.797.
Variant GUUCCGUUGGCGUAAUGGUAACGCGUCUCCCUCCUAAGGAGAAGCCUGCGGGUUCGAGUCUCGUACGGAACG [A45C C61U] has a yeast fitness of 0.992.
GUUCCGUUGGCGUAAUGGUAACGCGUCUCCCUCCUAAGGAGAAGCCUGCGGGUUCGAGUCCCGUAGGGAACG [A45C C66G] gave a yeast fitness of 0.586.
Work on GUUCCGUUGGCGUAAUGGUAACGCGUCUCCCUCCUAAGGAGAAGCCUACGGGUUCGAGUCCCGUACGGAACG [A45C G48A] yielded a yeast fitness of 0.828.
GUUCCGUUGGCGUAAUGGUAACGCGUCUCCCUCCUAAGGAGAAGCCUACGGGUUCGAGUCCCGUACAGAACG [A45C G48A G67A] showed a yeast fitness of 0.829.
With GUUCCGUUGGCGUAAUGGUAACGCGUCUCCCUCCUAAGGAGAAGCCUCCGGGUUCGAGUCCCGUACGGUACG [A45C G48C A69U] the yeast fitness was 0.675.
For GUUCCGUUGGCGUAAUGGUAACGCGUCUCCCUCCUAAGGAGAAGCCUCCAGGCUCGAGUCCCGUAAGGAACG [A45C G48C G50A U53C C66A], the yeast fitness was at most 0.5.
With GUUCCGUUGGCGUAAUGGUAACGCGUCUCCCUCCUAAGGAGAAGCCUGCAGGUUCGGGUCCCGUACGGAACG [A45C G50A A57G] the yeast fitness was 0.665.
For GUUCCGUUGGCGUAAUGGUAACGCGUCUCCCUCCUAAGGAGAAGCCUGCAGGUUCGAGUCCCGUUCGGAACG [A45C G50A A65U], the yeast fitness was 0.643.
GUUCCGUUGGCGUAAUGGUAACGCGUCUCCCUCCUAAGGAGAAGCCUGCGAGUUAGAGUCCCGUACGGAACG [A45C G51A C55A] gave a yeast fitness of 0.516.
Variant GUUCCGUUGGCGUAAUGGUAACGCGUCUCCCUCCUAAGGAGAAGCCUGCGCGUUCGAGUCCCGCACGGAACG [A45C G51C U64C] has a yeast fitness of at most 0.5.
In the case of GUUCCGUUGGCGUAAUGGUAACGCGUCUCCCUCCUAAGGAGAAGCCUGCGGAUUCGAGUCCCGUACGGCACG [A45C G52A A69C], the yeast fitness is reported as 0.568.
For GUUCCGUUGGCGUAAUGGUAACGCGUCUCCCUCCUAAGGAGAAGCCUGCGGACUCGAAUCCGGUACGGAACG [A45C G52A U53C G58A C62G], the yeast fitness was at most 0.5.
With GUUCCGUUGGCGUAAUGGUAACGCGUCUCCCUCCUAAGGAGAAGCCUGCGGCUUCGAGUCCCGUACGGAACG [A45C G52C] the yeast fitness was 0.762.
With GUUCCGUUGGCGUAAUGGUAACGCGUCUCCCUCCUAAGGAGAAGCCUGCGGGUUCGAAUCCCGUACGGAACG [A45C G58A] the yeast fitness was 0.977.
GUUCCGUUGGCGUAAUGGUAACGCGUCUCCCUCCUAAGGAGAAGCCUGCGGGUUCGAAUCCUGUACGGCACG [A45C G58A C62U A69C] showed a yeast fitness of 0.59.
In the case of GUUCCGUUGGCGUAAUGGUAACGCGUCUCCCUCCUAAGGAGAAGCCUGCGGGUUCGACUCCCGUACGGAACG [A45C G58C], the yeast fitness is reported as 1.06.
